ChEMBL document CHEMBL1124475, “The thieno[3,2-c]pyridine and furo[3,2-c]pyridine rings: new pharmacophores with potential antipsychotic activity” (J Med Chem, 1989)
Calls of active or inactive are those of the source. The rule behind the calls is not given here.

How the values were obtained:
[1] = test system: Rattus norvegicus; experiment: Spontaneous discharge activity of individual dopaminergic neurons in the substantia nigra (A9 DA cells) when administered intravenously at a dose of 0.1-6.3 mg/kg in anesthetized male Sprague-Dawley rats; No effect at a dose of 0.1-6.3 mg/kg; format: functional, organism-based; settings: A9DA
[2] = test system: Rattus norvegicus; experiment: Reversal of trifluoperazine-induced catalepsy in rats when administered perorally; format: functional; settings: po
[3] = target: D(2) dopamine receptor (Rattus norvegicus, UniProt P61169); experiment: Ability to bind at Dopamine receptor D2 of rat corpus striatum by displacing [3H]spiperone
Sequence of D(2) dopamine receptor (P61169 whole entry): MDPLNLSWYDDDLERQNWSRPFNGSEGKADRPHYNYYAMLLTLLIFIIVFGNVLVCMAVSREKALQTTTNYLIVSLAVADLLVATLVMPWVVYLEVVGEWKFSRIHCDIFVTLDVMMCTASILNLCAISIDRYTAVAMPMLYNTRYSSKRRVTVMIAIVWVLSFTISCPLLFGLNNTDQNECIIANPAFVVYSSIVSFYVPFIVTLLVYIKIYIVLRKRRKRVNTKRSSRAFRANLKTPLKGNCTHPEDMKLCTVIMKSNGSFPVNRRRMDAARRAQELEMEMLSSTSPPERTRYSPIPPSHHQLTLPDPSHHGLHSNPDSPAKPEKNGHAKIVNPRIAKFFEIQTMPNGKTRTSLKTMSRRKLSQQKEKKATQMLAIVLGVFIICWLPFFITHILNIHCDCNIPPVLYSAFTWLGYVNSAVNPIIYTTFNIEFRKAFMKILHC
Method in brief: (§1)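 Rat receptor radioligand displacement, five test-ligand concentrations used to calculate IC50, each assay in duplicate. Some compounds determined four times (in duplicate), with mean IC50 reported.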

[4] = test system: Rattus norvegicus; experiment: Spontaneous discharge activity of individual noradrenergic neurons in the locus coeruleus (LC) when administered intravenously in anesthetized male Sprague-Dawley rats; (excitatory); format: functional; settings: iv
[5] = target: Serotonin 1 (5-HT1) receptor (Rattus norvegicus, UniProt P28564+P30940+P19327+P28565); experiment: Ability to bind at 5-hydroxytryptamine 1 receptor of rat hippocampus by displacing [3H]5-HT; format: tissue-based; method in brief: as §1
[6] = test system: Rattus norvegicus; experiment: Conditioned avoidance response (CAR) when administered perorally; format: functional; settings: po
[7] = test system: Rattus norvegicus; experiment: Spontaneous discharge activity of individual serotonergic neurons in the dorsal raphe (DR) nucleus when administered intravenously in anesthetized male Sprague-Dawley rats; (Inhibitory); format: functional; settings: iv
[8] = test system: Rattus norvegicus; experiment: Spontaneous discharge activity of individual dopaminergic neurons in substantia nigra (A9DA cells) when administered subcutaneously at dose of 5.0 mg/kg/day in anesthetized male Sprague-Dawley rats; small increase in the number of DA cells per track; format: functional, organism-based
[9] = target: T1, Adrenergic receptor alpha-1 (Rattus norvegicus, UniProt P15823+P23944+P43140); experiment: Ability to bind at alpha-1 adrenergic receptor by displacing [3H]WB-4101; format: protein assay; method in brief: as §1
T1 sequence (P15823 whole entry): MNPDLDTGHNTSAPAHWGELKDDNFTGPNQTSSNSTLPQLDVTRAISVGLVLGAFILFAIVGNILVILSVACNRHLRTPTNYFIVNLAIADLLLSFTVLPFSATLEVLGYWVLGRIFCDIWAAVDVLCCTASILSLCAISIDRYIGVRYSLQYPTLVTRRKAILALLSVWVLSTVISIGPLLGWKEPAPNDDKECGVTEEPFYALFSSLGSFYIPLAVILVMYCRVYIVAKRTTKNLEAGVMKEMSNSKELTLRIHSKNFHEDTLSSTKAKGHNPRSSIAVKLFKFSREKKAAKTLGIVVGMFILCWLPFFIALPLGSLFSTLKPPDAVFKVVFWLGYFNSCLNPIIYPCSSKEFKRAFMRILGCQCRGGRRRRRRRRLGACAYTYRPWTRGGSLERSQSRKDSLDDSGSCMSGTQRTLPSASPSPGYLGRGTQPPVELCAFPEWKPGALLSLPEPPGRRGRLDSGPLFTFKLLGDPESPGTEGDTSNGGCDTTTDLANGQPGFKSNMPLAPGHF
T1 sequence (P23944 whole entry): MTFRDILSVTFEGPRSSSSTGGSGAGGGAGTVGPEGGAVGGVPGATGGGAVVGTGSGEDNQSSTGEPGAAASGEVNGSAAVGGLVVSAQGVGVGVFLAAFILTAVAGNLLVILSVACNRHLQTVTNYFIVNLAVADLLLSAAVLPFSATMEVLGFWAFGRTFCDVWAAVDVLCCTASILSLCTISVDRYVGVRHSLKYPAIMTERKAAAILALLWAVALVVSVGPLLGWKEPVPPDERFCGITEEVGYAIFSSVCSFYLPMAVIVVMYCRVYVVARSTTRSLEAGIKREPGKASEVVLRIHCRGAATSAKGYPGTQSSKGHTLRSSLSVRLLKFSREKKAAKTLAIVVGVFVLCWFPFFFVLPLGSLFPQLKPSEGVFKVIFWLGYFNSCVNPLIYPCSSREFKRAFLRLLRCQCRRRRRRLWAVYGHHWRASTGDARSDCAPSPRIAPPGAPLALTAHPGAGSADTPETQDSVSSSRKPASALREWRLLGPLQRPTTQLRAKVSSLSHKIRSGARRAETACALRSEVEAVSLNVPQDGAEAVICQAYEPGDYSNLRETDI
T1 sequence (P43140 whole entry): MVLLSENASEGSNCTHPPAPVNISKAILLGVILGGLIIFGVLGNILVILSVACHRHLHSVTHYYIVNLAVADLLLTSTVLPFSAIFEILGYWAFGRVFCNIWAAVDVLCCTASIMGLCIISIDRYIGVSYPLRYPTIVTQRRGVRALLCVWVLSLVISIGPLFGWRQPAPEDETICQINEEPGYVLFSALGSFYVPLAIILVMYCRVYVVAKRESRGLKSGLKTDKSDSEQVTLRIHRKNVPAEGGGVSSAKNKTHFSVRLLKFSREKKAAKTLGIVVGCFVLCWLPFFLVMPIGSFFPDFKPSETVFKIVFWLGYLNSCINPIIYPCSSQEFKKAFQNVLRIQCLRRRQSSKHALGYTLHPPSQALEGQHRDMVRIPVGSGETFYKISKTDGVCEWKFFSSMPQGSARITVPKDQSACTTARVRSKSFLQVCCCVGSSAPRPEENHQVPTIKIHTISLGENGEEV

[10] = test system: Rattus norvegicus; experiment: Blockade of Sidman-avoidance activity in rats when administered perorally; format: functional; settings: po
Method in brief: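 Rats trained in once-daily Sidman sessions until stable; non-learners after 3 days replaced. Twelve rats dosed 30 min before session. Each rat compared with mean of its previous three drug-free days by paired t test. Testing continued to minimally effective dose; maximum usually 100 mg/kg. MED is mean over 12 animals.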

[11] = test system: Rattus norvegicus; experiment: Induction of catalepsy in rats when administered perorally and maximum dose examined was 4 times the ED50 value established in CAR; Inactive; format: functional, organism-based
[12] = test system: Rattus norvegicus; experiment: Spontaneous discharge activity of individual dopaminergic neurons in the ventral tegmentum neurons (A10 DA cells) when administered subcutaneously at a dose of 5.0 mg/kg/day in anesthetized male Sprague-Dawley rats; No effect at a dose of 0.1-6.3 mg/kg; format: functional, organism-based; settings: A10DA
[13] = test system: Rattus norvegicus; experiment: Blockade of apomorphine-induced stereotypy in rats when administered perorally; format: functional; settings: po
[14] = target: Serotonin 2 (5-HT2) receptor (Rattus norvegicus, UniProt P30994+P08909+P14842); experiment: Ability to bind at serotonin 5-hydroxytryptamine 2 receptors of rat cortex by displacing [3H]spiperone
[15] = test system: Rattus norvegicus; experiment: Spontaneous discharge activity of individual dopaminergic neurons in the ventral tegmentum neurons (A10 DA cells) when administered intravenously at a dose of 0.1-6.3 mg/kg in anesthetized male Sprague-Dawley rats; No effect at a dose of 0.1-6.3 m g/kg; format: functional, organism-based; settings: A10DA

IC50 [3]: > 1000 nM | IC50 [5]: 33.5 nM | IC50 [9]: 40.9 nM | IC50 [14]: 55.2 nM
SMILES: O=C1COCC(=O)N1CCCCN1CCN(c2nccc3occc23)CC1
ED25 [1]: inactive | ED50 [2]: 2.2 mg/kg | ED25 [4]: 0.017 mg/kg | ED50 [6]: 11.2 mg/kg | ED50 [7]: 0.01 mg/kg | ED25 [8]: inactive | MED [10]: 25 mg/kg | ED50 [11]: inactive | ED25 [12]: inactive | ED50 [13]: 34 mg/kg | ED25 [15]: inactive
